# Laboratory results as given in ChEMBL document CHEMBL1126114, “A novel orally active inhibitor of IL-1 generation: synthesis and structure-activity relationships of 3-(4-hydroxy-1-naphthalenyl)-2-propenoic acid derivatives” (J Med Chem, 1992).
# Tests used:
# Assay type in all cases: functional
# Rattus norvegicus [1] = experiment: The compound was tested for IL-1 generation on CMC-LPS air-pouch model at 2.5 mg/kg by oral administration
# Summary of the method: (§1)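 Rats got 10 mL subcutaneous dorsal air, then 6 mL sterile 2% (w/v) CMC-Na in saline into the pouch 24 h later, then 5 ng LPS in 0.5 mL saline 24 h after that. Compound given orally as a suspension in 0.5% methyl cellulose 2 h before LPS. Exudate collected 4 h after LPS. Extra- plus intracellular IL-1 measured by LAF assay against a human recombinant IL-1α curve. Percent inhibition versus control; five rats per group.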
# Rattus norvegicus [2] = experiment: % inhibition against arthritis on adjuvant-untreated paw in rats at 5 mg/kg by oral administration
# Summary of the method: (§2)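 Adjuvant arthritis in rats; drug given orally once daily from the first day of adjuvant treatment. Swelling of the adjuvant-untreated paw measured by plethysmometer on day 15 after adjuvant; % inhibition versus control. Mean ± SEM of 6–10 animals; significance versus control.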
# Rattus norvegicus [3] = experiment: Inhibitory activity against Granuloma on CMC-LPS air-pouch model at 10 mg/kg by oral administration
# Summary of the method: (§3)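 Rat CMC-LPS air pouch (air, 2% CMC-Na, then LPS 5 ng). Oral dosing in 0.5% methyl cellulose 2 h before LPS. Granuloma wet weight determined 5 days after LPS; % inhibition versus control, with an LPS-free group included.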
# Rattus norvegicus [4] = experiment: Inhibitory activity against Granuloma on CMC-LPS air-pouch model at 2.5 mg/kg by oral administration; summary of the method: as §3
# Rattus norvegicus [5] = experiment: Inhibitory activity against IL-1 on CMC-LPS air-pouch model at 10 mg/kg by oral administration
# Summary of the method: (§4)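 Rat CMC-LPS air pouch: air s.c., 2% CMC-Na 24 h later, LPS 5 ng 24 h after that. Compound given orally in 0.5% methyl cellulose 2 h before LPS. Exudate collected at 4 h; IL-1 (extra- plus intracellular) read by LAF assay against a recombinant human IL-1α curve.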
# Rattus norvegicus [6] = experiment: Inhibitory activity against IL-1 on CMC-LPS air-pouch model at 2.5 mg/kg by oral administration; summary of the method: as §4
# Rattus norvegicus [7] = experiment: Inhibitory activity against PGE-2 on CMC-LPS air-pouch model at 10 mg/kg by oral administration
# Summary of the method: (§5)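 Rat CMC-LPS air pouch (air, 2% CMC-Na, then LPS 5 ng). Oral dosing in 0.5% methyl cellulose 2 h before LPS. PGE2 in the exudate supernatant collected 4 h after LPS, measured by radioimmunoassay.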
# Rattus norvegicus [8] = experiment: Inhibitory activity against PGE-2 on CMC-LPS air-pouch model at 2.5 mg/kg by oral administration; summary of the method: as §5
# Rattus norvegicus [9] = experiment: The compound was tested for IL-1 generation on CMC-LPS air-pouch model at 3 mg/kg by oral administration; summary of the method: as §1
# Rattus norvegicus [10] = experiment: % inhibition against arthritis on adjuvant-untreated paw in rats at 1 mg/kg by oral administration; summary of the method: as §2
# Rattus norvegicus [11] = experiment: The compound was tested for Granuloma generation on CMC-LPS air-pouch model at 3 mg/kg by oral administration; summary of the method: as §3
# Rattus norvegicus [12] = experiment: Inhibitory activity against Granuloma on CMC-LPS air-pouch model at 3 mg/kg by oral administration; summary of the method: as §3
# Rattus norvegicus [13] = experiment: Inhibitory activity against IL-1 on CMC-LPS air-pouch model at 3 mg/kg by oral administration; summary of the method: as §4
# Rattus norvegicus [14] = experiment: Inhibitory activity against PGE-2 on CMC-LPS air-pouch model at 3 mg/kg by oral administration; summary of the method: as §5
SMILES,IL-1 level (Rattus norvegicus [1]) [units/mL],inhibition in vivo at 5 mg/kg (Rattus norvegicus [2]) [%],inhibition in vivo at 10 mg/kg (Rattus norvegicus [3]) [%],inhibition in vivo at 2.5 mg/kg (Rattus norvegicus [4]) [%],inhibition in vivo at 10 mg/kg (Rattus norvegicus [5]) [%],inhibition in vivo at 2.5 mg/kg (Rattus norvegicus [6]) [%],inhibition in vivo at 10 mg/kg (Rattus norvegicus [7]) [%],inhibition in vivo at 2.5 mg/kg (Rattus norvegicus [8]) [%],IL-1 level (Rattus norvegicus [9]) [units/mL],inhibition in vivo at 1 mg/kg (Rattus norvegicus [10]) [%],Wet weight (Rattus norvegicus [11]) [g],inhibition in vivo at 3 mg/kg (Rattus norvegicus [12]) [%],inhibition in vivo at 3 mg/kg (Rattus norvegicus [13]) [%],inhibition in vivo at 3 mg/kg (Rattus norvegicus [14]) [%]
C[C@]12C=CC(=O)C=C1CC[C@@H]1[C@@H]2[C@@H](O)C[C@@]2(C)[C@H]1CC[C@]2(O)C(=O)CO [PREDNISOLONE],596,44.4,88,48,64,34,86,69,–,–,–,–,–,–
COc1ccc2c(c1)c(CC(=O)O)c(C)n2C(=O)c1ccc(Cl)cc1 [INDOMETHACIN],–,–,–,–,–,–,–,–,995,47.8,2.08,< 25,< 25,97
